Experimental data: ChEMBL document CHEMBL1165849, “New structures and bioactivity properties of jasplakinolide (jaspamide) analogues from marine sponges” (2010)
Blank lines part the entries; values can stand above or below the molecule they belong to. The source made the active and inactive calls. No cut-off for these calls is given here.

Columns and labels:
HCT-116 = assay: Growth inhibition of human HCT116 cells by sulforhodamine B assay; assay type: functional
MCF7 = assay: Growth inhibition of human MCF7 cells by sulforhodamine B assay; assay type: functional
HeLa = assay: Cytotoxicity against human HeLa cells at 80 nM after 34 hrs by microfilament disruption assay; assay type: functional, cell-based
M14 = assay: Growth inhibition of human M14 cells by sulforhodamine B assay; assay type: functional
Summary of the method: (§1)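 Tested by NCI in the NCI-DTP 60 cell line panel screen; GI50 was derived, with TGI and LC50 from the same data.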

786-0 = assay: Growth inhibition of human 786-0 cells by sulforhodamine B assay; assay type: functional; summary of the method: as §1
OVCAR-3 = assay: Growth inhibition of human OVCAR-3 cells by sulforhodamine B assay; assay type: functional; summary of the method: as §1
HOP-62 = assay: Growth inhibition of human HOP62 cells by sulforhodamine B assay; assay type: functional; summary of the method: as §1
[1] = Growth inhibition of human […] cells by sulforhodamine B assay; assay type: functional; summary of the method: as §1
SF-539 = assay: Growth inhibition of human SF539 cells by sulforhodamine B assay; assay type: functional; summary of the method: as §1
HCT-15 = assay: Growth inhibition of human HCT15 cells by sulforhodamine B assay; assay type: functional; summary of the method: as §1

GI50 (HCT-116; Homo sapiens, HCT-116): > 10 µM
GI50 (MCF7; Homo sapiens, MCF7): > 10 µM
SMILES: C/C1=C\[C@H](C)C[C@H](C)OC(=O)C[C@H](c2ccc(O)cc2)NC(=O)[C@@H](C[C@@]2(O)C(=O)Nc3ccccc32)N(C)C(=O)C(C)NC(=O)[C@@H](C)C1 (stereo partly specified)
Activity (HeLa): inactive

SMILES: C/C1=C\[C@H](C)C[C@H](C)OC(=O)C[C@H](c2ccc(O)cc2)NC(=O)[C@@H](Cc2c(Br)[nH]c3ccccc23)N(C)C(=O)[C@H](C)NC(=O)CC1
Activity (HeLa): Active

SMILES: C/C1=C\[C@H](C)C[C@H](C)OC(=O)C[C@H](c2ccc(O)cc2)NC(=O)[C@@H](Cc2ncnc3ccccc23)N(C)C(=O)C(C)NC(=O)[C@@H](C)C1 (stereo partly specified)
Activity (HeLa): inactive

SMILES: C=C1C[C@H](C)C(=O)N[C@@H](C)C(=O)N(C)[C@H](CC2(OC)OC(=O)Nc3ccccc32)C(=O)N[C@@H](c2ccc(O)cc2)CC(=O)O[C@@H](C)C[C@@H](C)C1=O (stereo partly specified)
Activity (HeLa): inactive

SMILES: C=C1C[C@H](C)C(=O)N[C@@H](C)C(=O)N(C)[C@H](Cc2c(Br)[nH]c3ccccc23)C(=O)N[C@@H](c2ccc(O)cc2)CC(=O)O[C@@H](C)C[C@@H](C)[C@@H]1O
Activity (HeLa): inactive

SMILES: C=C1C[C@H](C)C(=O)N[C@@H](C)C(=O)N(C)[C@H](Cc2c(Br)[nH]c3ccccc23)C(=O)N[C@@H](c2ccc(O)cc2)CC(=O)O[C@@H](C)C[C@@H](C)[C@H]1O
Activity (HeLa): inactive

SMILES: COC1(C[C@@H]2C(=O)N[C@@H](c3ccc(O)cc3)CC(=O)O[C@@H](C)C[C@@H](C)/C=C(\C)C[C@H](C)C(=O)N[C@@H](C)C(=O)N2C)OC(=O)Nc2ccccc21 (stereo in doubt; 5)
Activity (HeLa): inactive

SMILES: COC1(C[C@@H]2C(=O)N[C@@H](c3ccc(O)cc3)CC(=O)O[C@@H](C)C[C@@H](C)/C=C(\C)C[C@H](C)C(=O)N[C@@H](C)C(=O)N2C)OC(=O)Nc2ccccc21 (stereo in doubt; 5) [JASPLAKINOLIDEP]
GI50 (HCT-116; Homo sapiens, HCT-116): 0.35 µM
GI50 (MCF7): 4.9 µM

SMILES: COC1(C[C@@H]2C(=O)N[C@@H](c3ccc(O)cc3)CC(=O)O[C@@H](C)C[C@@H](C)/C=C(\C)C[C@H](C)C(=O)N[C@@H](C)C(=O)N2C)OC(=O)Nc2ccccc21 (stereo in doubt; 6)
Activity (HeLa): inactive

SMILES: COC1(C[C@@H]2C(=O)N[C@@H](c3ccc(O)cc3)CC(=O)O[C@@H](C)C[C@@H](C)/C=C(\C)C[C@H](C)C(=O)N[C@@H](C)C(=O)N2C)OC(=O)Nc2ccccc21 (stereo in doubt; 6) [JASPLAKINOLIDEP]
GI50 (HCT-116): 0.38 µM
GI50 (MCF7): 2.4 µM

SMILES: C/C1=C\[C@H](C)C[C@H](C)OC(=O)C[C@H](c2ccc(O)cc2)NC(=O)[C@@H](Cc2c(Br)[nH]c3ccccc23)N(C)C(=O)[C@H](CO)NC(=O)[C@@H](C)C1 [JASPAMIDE E]
GI50 (HCT-116; Homo sapiens, HCT-116): 0.14 µM
GI50 (M14): 0.078 µM
GI50 (MCF7; Homo sapiens, MCF7): 0.18 µM
Activity (HeLa): inactive
GI50 (786-0): 0.18 µM
GI50 (OVCAR-3): 0.53 µM
GI50 (HOP-62): 0.14 µM
GI50 [1]: 0.022 µM
GI50 (SF-539): 0.17 µM
GI50 (HCT-15): 0.97 µM

SMILES: C/C1=C\[C@H](C)C[C@H](C)OC(=O)C[C@H](c2ccc(O)cc2)NC(=O)[C@@H](Cc2c(Br)[nH]c3ccccc23)N(C)C(=O)[C@H](C)NC(=O)[C@@H](C)C1 [JASPAMIDE]
GI50 (HCT-116; Homo sapiens, HCT-116): 0.1 µM
GI50 (M14): 0.056 µM
Activity (HeLa): Active
GI50 (786-0): 0.02 µM
GI50 (OVCAR-3): 0.04 µM
GI50 (HOP-62): 0.15 µM
GI50 [1]: 0.031 µM
GI50 (SF-539): 0.3 µM
GI50 (HCT-15): 0.69 µM

SMILES: C=C1C[C@H](C)C(=O)N[C@@H](C)C(=O)N(C)[C@H](Cc2c(Br)[nH]c3ccccc23)C(=O)N[C@@H](c2ccc(O)cc2)CC(=O)O[C@@H](C)C[C@@H](C)C1=O [JASPLAKINOLIDE B]
GI50 (HCT-116; Homo sapiens, HCT-116): < 0.001 µM
GI50 (M14): 0.053 µM
GI50 (MCF7; Homo sapiens, MCF7): 0.13 µM
Activity (HeLa): inactive
GI50 (786-0): 0.51 µM
GI50 (OVCAR-3): 0.11 µM
GI50 (HOP-62): 0.14 µM
GI50 [1]: 0.0019 µM
GI50 (SF-539): 0.064 µM
GI50 (HCT-15): 6.6 µM

SMILES: C/C1=C\[C@H](C)C[C@H](C)OC(=O)C[C@H](c2ccc(O)cc2)NC(=O)[C@@H](C[C@]2(O)C(=O)Nc3ccccc32)N(C)C(=O)C(C)NC(=O)[C@@H](C)C1 (stereo partly specified) [JASPLAKINOLIDE S]
GI50 (HCT-116; Homo sapiens, HCT-116): 0.81 µM
GI50 (MCF7; Homo sapiens, MCF7): 2.3 µM
Activity (HeLa): inactive
